# Results from PubChem BioAssay.
# Active and inactive are the calls of the source.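 The calls were made as follows, unless noted: active = inhibition above 20% together with a positive visual image hit; inconclusive = visual image hit but inhibition not above 20%; inactive = no visual image hit.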
# Experiments:
# [1] = inhibitors of TNFa-induced NFkB p65 translocation, primary screen, imaging, HUVEC, MLSMR starter and 10KST1 sets (AID 438); details: HUVEC TNFa-induced p65 nuclear translocation; cell count: measured here: nuclei count (cytotoxicity indicator), at 2.08 µM; inhibition: at 2 µM, stronger effect = higher value, 0% TNFa-plus-vehicle, 100% no-TNFa wells;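 also: compound added about 3h40 before a 20 min TNFalpha stimulation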;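 as to inhibition: signal is the nuclear over cytoplasmic p65 intensity ratio per well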
# [2] = inhibitors of mutant huntingtin aggregation, primary screen, imaging, exon1htt(103Q)mCFP cells, high-content imaging (AID 483;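 active = visual image review flags a hit and inhibition of aggregation exceeds 20%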;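 also: compound exposure lasted 3 days before fixation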;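 as to nuclei count: percent of the per-plate median nuclei count of sample wells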); details: exon1htt(103Q)mCFP cell line, aggregate imaging, at 2 µM; inhibition of aggregation: stronger effect = higher value; nuclei count: measured here: cell count, toxicity
# [3] = inhibitors of E-selectin induction by TNFa, primary screen, imaging, HUVEC, immunofluorescence, MLSMR starter and 10KST1 sets (AID 487;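 active = visually confirmed hit in the image check and inhibition above 20%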;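 as to inhibition: signal is fraction of cell area covered by stained E-selectin grains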;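 as to nuclei count: 100% = median nuclei count of all wells on the same plate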); details: HUVEC TNFalpha-induced E-selectin immunofluorescence imaging, at 2 µM; inhibition: stronger effect = higher value; nuclei count: measured here: cell number, toxicity
# [4] = molecular target: Voltage-gated potassium channel subunit beta-2 (Rattus norvegicus) (UniProt P62483); experiment: KvBeta enzyme negative modulators, primary screen, biochemical, NADPH fluorescence (AID 622;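 active = fluorescence slope higher than the sample average by over 3 SD, cut at about -0.22 in these data, passing the limit was not always enough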;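 also: slope of raw intensity against log time taken from 70 to 1610 s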); details: recombinant KvBeta, 4-cyanobenzaldehyde reduction, at 10 µM, stronger effect = higher value
# Voltage-gated potassium channel subunit beta-2 (Rattus norvegicus), sequence (P62483 whole entry, looked up): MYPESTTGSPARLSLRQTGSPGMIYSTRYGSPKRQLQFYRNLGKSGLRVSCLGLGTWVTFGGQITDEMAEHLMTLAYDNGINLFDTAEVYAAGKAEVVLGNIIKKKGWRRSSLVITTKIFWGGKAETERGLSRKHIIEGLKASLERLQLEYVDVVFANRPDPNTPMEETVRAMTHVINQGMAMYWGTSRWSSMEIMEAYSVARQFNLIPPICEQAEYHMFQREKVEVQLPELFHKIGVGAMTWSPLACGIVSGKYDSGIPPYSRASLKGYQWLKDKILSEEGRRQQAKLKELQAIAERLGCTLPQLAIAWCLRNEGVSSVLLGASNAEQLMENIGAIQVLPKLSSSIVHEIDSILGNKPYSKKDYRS
# [5] = molecular target: Voltage-gated potassium channel subunit beta-2 (Rattus norvegicus) (UniProt P62483); experiment: KvBeta positive modulators, primary screen, biochemical, NADPH fluorescence (AID 623;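 active = NADPH fluorescence slope more negative than the mean of all samples by about 3 SD, 99.7% confidence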;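 also: fluorescence intensity change per second fitted from 20 to 320 s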); details: Recombinant KvBeta, NADPH fluorescence decrease slope, 10 min; at 10 µM; stronger effect = lower value
# [6] = molecular target: Muscarinic acetylcholine receptor M4 (Homo sapiens) (UniProt P08173); experiment: compounds altering M4/GIRK thallium flux, either direction, primary screen, M4 allosteric agonist project, cell-based, HEK293 M4/GIRK, BTC-AM (AID 625;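 active = fluorescence slope after compound addition differing from the mean of all tested samples at 99.7% confidence, mostly higher but some lower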;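 also: thallium influx through GIRK channels coupled to M4 in HEK293 cells with BTC-AM dye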); details: at 10 µM, actives lie on both sides
# Muscarinic acetylcholine receptor M4 (Homo sapiens), sequence (P08173 whole entry, looked up): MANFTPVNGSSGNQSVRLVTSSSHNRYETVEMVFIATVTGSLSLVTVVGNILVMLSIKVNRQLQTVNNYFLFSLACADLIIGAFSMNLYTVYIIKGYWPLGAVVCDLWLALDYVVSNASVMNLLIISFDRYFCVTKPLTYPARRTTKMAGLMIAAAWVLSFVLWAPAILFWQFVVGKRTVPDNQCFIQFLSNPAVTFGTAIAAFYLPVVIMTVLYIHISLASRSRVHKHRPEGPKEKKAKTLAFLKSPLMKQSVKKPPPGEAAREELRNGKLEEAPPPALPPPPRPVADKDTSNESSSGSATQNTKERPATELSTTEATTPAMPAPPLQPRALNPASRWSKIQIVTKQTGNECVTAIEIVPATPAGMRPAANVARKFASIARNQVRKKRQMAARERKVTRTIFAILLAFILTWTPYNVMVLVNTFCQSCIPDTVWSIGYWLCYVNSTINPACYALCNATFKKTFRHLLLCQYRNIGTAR
# Method in brief: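 assay system = HEK293 cells with M4 receptor and GIRK channels | medium = pH 7.3 thallium assay buffer | doses = 10 µM final, single point | timing = cells overnight at 37 °C, BTC-AM loading 1 h, reads 2 min total | signal = BTC-AM fluorescence, 1 Hz kinetic reads | read-out = post-addition slope, 15–24 s, of baseline-normalized fluorescence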
# [7] = inhibitors of Sendai virus-induced IRF3 signaling, primary screen, TLR/RLR signaling modifier project, cell-based, Sendai virus stimulus, luciferase, 10K MLSCN set (AID 602276;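 active = inhibition at or above 50% at 10 µM; inactive = inhibition below 50%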;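 also: firefly luciferase from ISG56 promoter only with Renilla not read in this screen; 0% = Sendai virus plus DMSO and 100% = medium plus DMSO without virus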); details: HEK293 RL24 IRF3 luciferase reporter, at 10 µM, stronger effect = higher value
# [8] = inhibitors of poly I:C-induced TLR3 signaling, primary screen, cell-based, poly I:C stimulus, luciferase, 10K MLSCN set (AID 602277;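 active = inhibition of the reporter signal at or above 50%; inactive = inhibition below 50%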); details: HEK293-TLR3 RL24 IRF3 luciferase reporter, at 10 µM, stronger effect = higher value
structure (smiles),measurement,setting,value
CCC(=O)c1ccc(OCCN2CCOCC2)cc1,cell count,[1],387
same,inhibition,[1],-5.3% (inactive)
same,inhibition of aggregation,[2],-1.8% (inactive)
same,nuclei count,[2],107%
same,inhibition,[3],-104% (inactive)
same,nuclei count,[3],120%
same,fluorescence slope,[4],-0.566 (inactive)
same,NADPH fluorescence slope,[5],-4.5e-05 (inactive)
same,fluorescence slope,[6],0.00623 (inactive)
same,inhibition,[7],6.75% (inactive)
same,inhibition,[8],7.43% (inactive)
O=C(Nc1ccc2oc(-c3ccncc3)nc2c1)c1cccs1,cell count,[1],159
same,inhibition,[1],108% (active)
same,inhibition of aggregation,[2],-8.6% (inactive)
same,nuclei count,[2],103%
same,inhibition,[3],14.7% (inactive)
same,nuclei count,[3],113%
same,fluorescence slope,[4],-0.346 (inactive)
same,NADPH fluorescence slope,[5],-0.000115 (inactive)
same,fluorescence slope,[6],0.00345 (inactive)
same,inhibition,[7],-55.9% (inactive)
same,inhibition,[8],-120% (inactive)
O=S(=O)(NCCCCCNS(=O)(=O)c1ccccc1)c1ccccc1,cell count,[1],468
same,inhibition,[1],4.3% (inactive)
same,inhibition of aggregation,[2],-5% (inactive)
same,nuclei count,[2],104%
same,inhibition,[3],-56.2% (inactive)
same,nuclei count,[3],142%
same,fluorescence slope,[4],-0.547 (inactive)
same,NADPH fluorescence slope,[5],-3.3e-05 (inactive)
same,fluorescence slope,[6],0.00488 (inactive)
same,inhibition,[7],20.2% (inactive)
same,inhibition,[8],22.6% (inactive)
O=C(CCC(=O)OCCCC(F)(F)C(F)(F)F)NC1CCCCC1,cell count,[1],424
same,inhibition,[1],4% (inactive)
same,inhibition of aggregation,[2],5.5% (inactive)
same,nuclei count,[2],108%
same,inhibition,[3],-37.5% (inactive)
same,nuclei count,[3],122%
same,fluorescence slope,[4],-0.53 (inactive)
same,NADPH fluorescence slope,[5],-4e-05 (inactive)
same,fluorescence slope,[6],0.00556 (inactive)
same,inhibition,[7],13.9% (inactive)
same,inhibition,[8],16.1% (inactive)
CC(=O)c1c(C)[nH]c(C(=O)Nc2ccc3c(c2)OCCO3)c1C,cell count,[1],402
same,inhibition,[1],-3.5% (inactive)
same,inhibition of aggregation,[2],-4.8% (inactive)
same,nuclei count,[2],115%
same,inhibition,[3],-18.4% (inactive)
same,nuclei count,[3],114%
same,fluorescence slope,[4],-0.596 (inactive)
same,NADPH fluorescence slope,[5],6.7e-06 (inactive)
same,fluorescence slope,[6],0.00406 (inactive)
same,inhibition,[7],-15.9% (inactive)
same,inhibition,[8],-58% (inactive)
O=C(N1CCN(Cc2ccccc2)CC1)C12CC3CC(CC(C3)C1)C2,cell count,[1],530
same,inhibition,[1],-4.3% (inactive)
same,inhibition of aggregation,[2],2% (inactive)
same,nuclei count,[2],88.3%
same,inhibition,[3],-15.4% (inactive)
same,nuclei count,[3],92.7%
same,fluorescence slope,[4],-0.327 (inactive)
same,NADPH fluorescence slope,[5],-4.6e-05 (inactive)
same,fluorescence slope,[6],0.00533 (inactive)
same,inhibition,[7],17% (inactive)
same,inhibition,[8],8.52% (inactive)
Cn1c(COc2ccccc2)nnc1SCC(=O)Nc1ccc(N2CCOCC2)c(Cl)c1,cell count,[1],497
same,inhibition,[1],-6.9% (inactive)
same,inhibition of aggregation,[2],-10.9% (inactive)
same,nuclei count,[2],102%
same,inhibition,[3],-6.4% (inactive)
same,nuclei count,[3],102%
same,fluorescence slope,[4],-0.477 (inactive)
same,NADPH fluorescence slope,[5],-6.6e-05 (inactive)
same,fluorescence slope,[6],0.00548 (inactive)
same,inhibition,[7],13.5% (inactive)
same,inhibition,[8],17.5% (inactive)
CC1CCN(CC(O)COC2CCC(C(C)(C)C)CC2)CC1 (centres undefined),cell count,[1],719
same,inhibition,[1],-6.8% (inactive)
same,inhibition of aggregation,[2],1.9% (inactive)
same,nuclei count,[2],118%
same,inhibition,[3],-11.7% (inactive)
same,nuclei count,[3],111%
same,fluorescence slope,[4],-0.453 (inactive)
same,NADPH fluorescence slope,[5],-0.000251 (inactive)
same,fluorescence slope,[6],0.00347 (inactive)
same,inhibition,[7],6.5% (inactive)
same,inhibition,[8],-5.56% (inactive)
Cc1ccc(S(=O)(=O)N2CCCC2C(=O)n2nc(C)cc2C)cc1 (centres undefined),cell count,[1],432
same,inhibition,[1],-12.3% (inactive)
same,inhibition of aggregation,[2],15.8% (inactive)
same,nuclei count,[2],86.2%
same,inhibition,[3],46.7% (inactive)
same,nuclei count,[3],93.5%
same,fluorescence slope,[4],-0.341 (inactive)
same,NADPH fluorescence slope,[5],-4.4e-05 (inactive)
same,fluorescence slope,[6],0.00537 (inactive)
same,inhibition,[7],12.5% (inactive)
same,inhibition,[8],19.1% (inactive)
Cc1cccc(-n2ncc3c(NCc4ccccn4)ncnc32)c1,cell count,[1],351
same,inhibition,[1],-16.8% (inactive)
same,inhibition of aggregation,[2],4.2% (inactive)
same,nuclei count,[2],101%
same,inhibition,[3],0.4% (inactive)
same,nuclei count,[3],122%
same,fluorescence slope,[4],-0.592 (inactive)
same,NADPH fluorescence slope,[5],-4.2e-05 (inactive)
same,fluorescence slope,[6],0.00598 (inactive)
same,inhibition,[7],-33.2% (inactive)
same,inhibition,[8],-129% (inactive)
Cc1cc(C(F)F)n2ncc(C(=O)NC3CCCCCC3)c2n1,cell count,[1],354
same,inhibition,[1],0% (inactive)
same,inhibition of aggregation,[2],-4.8% (inactive)
same,nuclei count,[2],106%
same,inhibition,[3],1.4% (inactive)
same,nuclei count,[3],113%
same,fluorescence slope,[4],-0.569 (inactive)
same,NADPH fluorescence slope,[5],-7.1e-05 (inactive)
same,fluorescence slope,[6],0.00445 (inactive)
same,inhibition,[7],15.9% (inactive)
same,inhibition,[8],15.5% (inactive)
O=C(NCc1nnc(SCC(=O)N2CCCCCC2)o1)c1ccco1,cell count,[1],595
same,inhibition,[1],-15.7% (inactive)
same,inhibition of aggregation,[2],12.1% (inactive)
same,nuclei count,[2],124%
same,inhibition,[3],-52.2% (inactive)
same,nuclei count,[3],106%
same,fluorescence slope,[4],-0.516 (inactive)
same,NADPH fluorescence slope,[5],-2.1e-05 (inactive)
same,fluorescence slope,[6],0.00384 (inactive)
same,inhibition,[7],6.86% (inactive)
same,inhibition,[8],11% (inactive)
N#Cc1c(-c2ccccc2)nc(SCc2nc(N)nc(N3CCCCC3)n2)[nH]c1=O,cell count,[1],401
same,inhibition,[1],-14% (inactive)
same,inhibition of aggregation,[2],13% (inactive)
same,nuclei count,[2],85.3%
same,inhibition,[3],-20.8% (inactive)
same,nuclei count,[3],97.8%
same,fluorescence slope,[4],-0.442 (inactive)
same,NADPH fluorescence slope,[5],0.000117 (inactive)
same,fluorescence slope,[6],0.00582 (inactive)
same,inhibition,[7],14.8% (inactive)
same,inhibition,[8],-10.4% (inactive)
COCCNc1nc(SCC(=O)N2CCN(c3ccccc3)CC2)nc2ccccc12,cell count,[1],462
same,inhibition,[1],4.1% (inactive)
same,inhibition of aggregation,[2],-53.8% (inactive)
same,nuclei count,[2],70.8%
same,inhibition,[3],-188% (inactive)
same,nuclei count,[3],105%
same,fluorescence slope,[4],-0.395 (inactive)
same,NADPH fluorescence slope,[5],4.2e-05 (inactive)
same,fluorescence slope,[6],0.0054 (inactive)
same,inhibition,[7],-2.13% (inactive)
same,inhibition,[8],8.34% (inactive)
